Data: ChEMBL document CHEMBL4038344, “Novel Diarylurea Based Allosteric Modulators of the Cannabinoid CB1 Receptor: Evaluation of Importance of 6-Pyrrolidinylpyridinyl Substitution” (J Med Chem, 2017)
pIC50: −log10 of the molar value. The source made the active and inactive calls. The rule behind the calls is not given here.

Experiments:
Cannabinoid receptor 1 [1] = target: T1, Cannabinoid receptor 1 (Homo sapiens, UniProt P21554); assay: Agonist activity at human CB1 receptor expressed in CHO cells co-expressing Galpha16 assessed as increase in calcium mobilization at 10 uM measured at 1 sec interval for 90 secs by calcium-5 dye based FLIPR assay relative to CP55,940; type: cell-based; conditions: 0.025 h
T1 sequence (P21554 whole entry): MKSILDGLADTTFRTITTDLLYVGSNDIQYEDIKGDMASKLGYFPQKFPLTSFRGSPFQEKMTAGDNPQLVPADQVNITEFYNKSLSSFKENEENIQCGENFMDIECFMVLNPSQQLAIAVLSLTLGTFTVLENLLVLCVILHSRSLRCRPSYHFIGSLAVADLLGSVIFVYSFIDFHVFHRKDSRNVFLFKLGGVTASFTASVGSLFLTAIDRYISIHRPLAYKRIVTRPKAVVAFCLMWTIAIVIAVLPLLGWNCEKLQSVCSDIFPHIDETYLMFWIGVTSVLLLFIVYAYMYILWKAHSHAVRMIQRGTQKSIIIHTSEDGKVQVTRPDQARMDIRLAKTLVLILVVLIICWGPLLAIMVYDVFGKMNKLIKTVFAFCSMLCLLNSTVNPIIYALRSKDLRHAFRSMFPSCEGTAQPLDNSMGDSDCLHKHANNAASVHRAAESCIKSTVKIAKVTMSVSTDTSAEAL

Cannabinoid receptor 2 [2] = target: T2, Cannabinoid receptor 2 (Homo sapiens, UniProt P34972); assay: (§1) Agonist activity at human CB2 receptor expressed in CHO cells co-expressing Galpha16 assessed as increase in calcium mobilization at 10 uM measured at 1 sec interval for 90 secs by calcium-5 dye based FLIPR assay relative to CP55,940; type: functional, cell-based
T2 sequence (P34972 whole entry): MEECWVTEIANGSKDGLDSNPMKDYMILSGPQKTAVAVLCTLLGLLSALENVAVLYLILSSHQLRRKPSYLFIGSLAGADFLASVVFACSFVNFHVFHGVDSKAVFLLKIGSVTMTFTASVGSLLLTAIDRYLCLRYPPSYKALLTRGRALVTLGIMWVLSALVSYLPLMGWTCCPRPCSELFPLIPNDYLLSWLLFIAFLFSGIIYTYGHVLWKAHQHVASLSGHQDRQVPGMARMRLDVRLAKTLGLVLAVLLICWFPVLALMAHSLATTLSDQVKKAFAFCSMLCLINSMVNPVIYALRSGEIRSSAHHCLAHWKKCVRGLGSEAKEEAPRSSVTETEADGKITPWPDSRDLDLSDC
Method in brief: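 CB2 agonist screen in stable human CB2-CHO-RD-HGA16 cells. Cells were Calcium 5 dye-loaded for 45 min at 37 °C in HBSS/HEPES/probenecid buffer, pH 7.4, and pretreated with vehicle. FLIPR Tetra then added compound at a single concentration. Fluorescence (485/525 nm) was expressed as % of CP55,940 Emax.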

Cannabinoid receptor 2 [3] = target: T2, Cannabinoid receptor 2; assay: as §1, with “Antagonist” for “Agonist”, “inhibition of CP55,940-induced” for “increase in”, “uM preincubated for 15 mins followed by CP55,490 addition” for “uM”; type: functional, cell-based
Cannabinoid receptor 1 [4] = target: Cannabinoid receptor 1 (Mus musculus, UniProt P47746); assay: Allosteric modulation of CB1 receptor in CD-1 mouse cerebellar membranes assessed as inhibition of CP55,940-induced [35S]GTPgammaS binding after 60 mins; type: functional, cell membranes, Cerebellum, Membrane
Sequence of Cannabinoid receptor 1 (Mus musculus, UniProt P47746) (P47746 whole entry): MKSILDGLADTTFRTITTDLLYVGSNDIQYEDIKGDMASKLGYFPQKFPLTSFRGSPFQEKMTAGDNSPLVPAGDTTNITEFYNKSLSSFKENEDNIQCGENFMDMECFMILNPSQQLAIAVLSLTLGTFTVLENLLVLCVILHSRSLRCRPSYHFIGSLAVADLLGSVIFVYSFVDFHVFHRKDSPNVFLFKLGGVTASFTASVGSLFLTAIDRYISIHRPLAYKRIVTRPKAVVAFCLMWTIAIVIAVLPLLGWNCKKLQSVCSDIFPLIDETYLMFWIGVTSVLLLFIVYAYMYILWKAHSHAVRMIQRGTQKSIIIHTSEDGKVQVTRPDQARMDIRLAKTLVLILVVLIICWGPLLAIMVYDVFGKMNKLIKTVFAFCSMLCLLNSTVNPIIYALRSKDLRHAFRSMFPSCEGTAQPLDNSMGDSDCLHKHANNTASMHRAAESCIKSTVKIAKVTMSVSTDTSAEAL
Method in brief: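 They were preincubated 10 min with adenosine deaminase (3 U/ml) in buffer containing 1 mg/ml BSA, then incubated 60 min at 30 °C with 30 µM GDP, 0.1 nM [35S]GTPγS, 100 nM CP55,940 and compound (0.1% DMSO). Nonspecific binding was measured with 30 µM GTPγS. Read-out was filtration.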

Cannabinoid receptor 2 [5] = target: T2, Cannabinoid receptor 2; assay: Antagonist activity at human CB2 receptor expressed in CHO cells co-expressing Galpha16 assessed as inhibition of CP55,940-induced calcium mobilization preincubated for 15 mins followed by CP55,490 addition measured at 1 sec interval for 90 secs by calcium-5 dye based FLIPR assay; type: functional, cell-based
[6] = target: Cannabinoid receptor 1 (Mus musculus) (UniProt P47746); assay: PAM antagonist activity at CB1 receptor in CD-1 mouse cerebellar membranes assessed as increase in [3H]CP55,940 binding after 90 mins relative to control; design: scale not given: the % may be the effect or the level left; conditions: Cerebellum, Membrane
Sequence of Cannabinoid receptor 1 (Mus musculus) (P47746 whole entry, looked up): as the sequence (P47746 whole entry) above

Cannabinoid receptor 1 [7] = target: T1, Cannabinoid receptor 1; assay: PAM antagonist activity at human CB1 receptor expressed in CHO cells co-expressing Galpha16 assessed as inhibition of CP55,940-induced calcium mobilization up to 100 nM preincubated for 15 mins followed by CP55,490 addition measured at 1 sec interval for 90 secs by calcium-5 dye based FLIPR assay; type: functional, cell-based
Rattus norvegicus = assay: Reduction in cocaine-induced reinstatement of cocaine seeking behavior in Sprague-Dawley rat at 10 mg/kg pretreated for 10 mins followed by cocaine treatment on day following last extinction session; type: functional, organism-based
Method in brief: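 Adult male Sprague-Dawley rats (280-300 g) with jugular catheters self-administered cocaine (0.75 mg/kg/infusion, FR1 rising to FR5) in 2-hr daily sessions for 14 days, followed by extinction. On the day after the last extinction session, compound was given 10 min before a cocaine prime (10 mg/kg i.p.). Active lever presses were counted over the 2-hr reinstatement session.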

[8] = target: Cannabinoid receptor 1 (Mus musculus) (UniProt P47746); assay: PAM antagonist activity at CB1 receptor in CD-1 mouse cerebellar membranes assessed as inhibition of CP55,940-induced [35S]GTPgammaS binding after 60 mins; conditions: Cerebellum, Membrane
Liver [9] = assay: Clearance in rat liver microsomes in presence of NADPH by LC-MS/MS analysis; type: ADME, microsome
Method in brief: (§2)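 Compound was incubated at 37 °C with rat liver microsomes (0.5 mg/mL protein) in 100 mM potassium phosphate, pH 7.4, with 1 mM NADPH. Samples were taken at 0, 5, 15, 30 and 45 min and quenched 1:1 with ice-cold stop solution containing labetalol. Half-life and clearance are mean ± SD of two independent experiments.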

Liver [10] = assay: Half life in rat liver microsomes in presence of NADPH by LC-MS/MS analysis; type: ADME, microsome; conditions: microsomes; method in brief: as §2

Structure (SMILES)	Emax at 10 µM (Cannabinoid receptor 1 [1])	Emax (Cannabinoid receptor 2 [2])	Imax (Cannabinoid receptor 2 [3])	other results
O=C(Nc1ccc(Cl)cc1)Nc1cccc(-c2ccc3occc3c2)c1	1%	< 10%	< 50%	–
O=C(Nc1ccc(Cl)cc1)Nc1cccc(-c2ccccn2)c1	9%	< 10%	< 50%	–
O=C(Nc1ccc(Cl)cc1)Nc1cccc(-c2cccc(O)c2)c1	10%	< 10%	< 50%	–
O=C(Nc1ccc(Cl)cc1)Nc1cccc(-c2ccc3ccccc3c2)c1	7%	< 10%	< 50%	–
O=C(Nc1ccc(Cl)cc1)Nc1cccc(-c2ccc3ccccc3n2)c1	5%	< 10%	< 50%	–
O=C(Nc1ccc(Cl)cc1)Nc1cccc(-c2ccc(F)cc2F)c1	9%	< 10%	< 50%	–
COc1cccc(-c2cccc(NC(=O)Nc3ccc(Cl)cc3)c2)c1	13%	< 10%	< 50%	–
O=C(Nc1ccc(Cl)cc1)Nc1cccc(-c2ccc(Cl)cc2)c1	21%	< 10%	< 50%	–
O=C(Nc1ccc(Cl)cc1)Nc1cccc(-c2ccc(-c3ccccc3)cc2)c1	0%	< 10%	< 50%	pIC50 (Cannabinoid receptor 1 [4]): < 5.00
O=C(Nc1ccc(Cl)cc1)Nc1cccc(-c2cncnc2)c1	9%	< 10%	–	pIC50 (Cannabinoid receptor 2 [5]): 5.47
O=C(Nc1ccc(Cl)cc1)Nc1cccc(-c2ccc(Cl)c(Cl)c2)c1	20%	< 10%	–	pIC50 (Cannabinoid receptor 2 [5]): < 5.00
CC(C)(C)c1cc(-c2cccc(NC(=O)Nc3ccc(Cl)cc3)c2)cc(C(C)(C)C)c1	10%	< 10%	< 50%	–
O=C(Nc1ccc(Cl)cc1)Nc1cccc(-c2c(Cl)cccc2Cl)c1	17%	< 10%	< 50%	–
O=C(Nc1ccc(Cl)cc1)Nc1cccc(-c2ccc(F)cc2)c1	9%	< 10%	–	Activity [6]: 215%; inhibition (Cannabinoid receptor 1 [7]): Active; Activity (Rattus norvegicus): Active; pIC50 (Cannabinoid receptor 2 [5]): < 5.00; inhibition [8]: Dose-dependent effect; CLH (Liver [9]): < 4.6 µL/min/mg; t1/2 (Liver [10]): > 300 min
O=C(Nc1ccc(Cl)cc1)Nc1cccc(-c2cccc(-c3ccccc3)c2)c1	1%	< 10%	< 50%	–
O=C(Nc1ccc(Cl)cc1)Nc1cccc(-c2ccc3c(c2)OCO3)c1	10%	< 10%	< 50%	–
